Test results published in ChEMBL document CHEMBL1126205, “Novel spirosuccinimides with incorporated isoindolone and benzisothiazole 1,1-dioxide moieties as aldose reductase inhibitors and antihyperglycemic agents” (1992).
Calls of active or inactive are those of the source. The rule behind the calls is not given here.

Experiments:
[1] = test system: Rattus norvegicus; assay: In vivo galactitol inhibitory activity measured by its ability to inhibit galactitol accumulation in lens at 3 mg/Kg/day; NS=Not significant; format: functional, organism-based; conditions: Lens of camera-type eye
Outline: (§1)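 Rats (n = 6) fed 20% galactose for 4 days, with compound given in the diet at the stated mg/kg per day. Galactitol accumulation in lens, sciatic nerve or diaphragm is scored as percent inhibition versus the non-treated group, as means of 3–8 drug-treated tissue samples. Dunnett's multiple comparison test applies; NS means p > 0.05.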

[2] = test system: Rattus norvegicus; assay: In vivo galactitol inhibitory activity measured by its ability to inhibit galactitol accumulation in diaphragm at 3 mg/Kg/day; NS=Not significant; format: functional, organism-based; outline: as §1
[3] = test system: Mus musculus; assay: Antihyperglycemic activity measured as percent decrease in mice plasma glucose at 100 mg/Kg/day; format: functional
Outline: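 Male db/db (C57BL/KsJ) mice, 4–6 per group, dosed at 100 mg/kg per day. Plasma glucose of the drug-treated group is expressed as percent decrease relative to a vehicle-treated control group. Values are mean ± SE, with p < 0.05 marked.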

[4] = target: Aldo-keto reductase family 1 member B1 (Bos taurus) (UniProt P16116); assay: In vitro aldose reductase inhibitory activity measured by NADPH-dependent inhibition of glyceraldehyde reduction in a partially purified bovine lens preparation at 10E-6 M
Outline: (§2)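 Aldose reductase partially purified from bovine lens. Inhibition of NADPH-dependent glyceraldehyde reduction is measured at the single stated concentration and reported as percent inhibition, the mean of two determinations.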

[5] = test system: Rattus norvegicus; assay: In vivo galactitol inhibitory activity measured by its ability to inhibit galactitol accumulation in sciatic nerve at 3 mg/Kg/day; NS=Not significant; format: functional, organism-based
Outline: (§3)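 Rats (n = 6) fed 20% galactose for 4 days, with compound given in the diet at the stated daily dose. Galactitol accumulation was measured in lens, sciatic nerve and diaphragm, and % inhibition was taken versus the nontreated group. Means are from three to eight drug-treated tissue samples. Dunnett's multiple comparison test was applied, with p > 0.05 reported as not significant.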

[6] = target: Aldo-keto reductase family 1 member B1 (Bos taurus) (UniProt P16116); assay: In vitro aldose reductase inhibitory activity measured by NADPH-dependent inhibition of glyceraldehyde reduction in a partially purified bovine lens preparation at 10E-7 M; outline: as §2
[7] = test system: Mus musculus; assay: Antihyperglycemic activity was determined by measuring percent decrease in plasma glucose at 1 mg/kg/day; format: functional
[8] = test system: Mus musculus; assay: Antihyperglycemic activity was determined by measuring percent decrease in plasma glucose at 5 mg/kg/day; format: functional
[9] = test system: Rattus norvegicus; assay: In vivo galactitol activity by measuring its ability to inhibit galactitol accumulation in sciatic nerve at 6 mg/Kg/day; NS=Not significant (% Inhibition); format: functional, organism-based; outline: as §1
[10] = test system: Rattus norvegicus; assay: In vivo galactitol inhibitory activity measured by its ability to inhibit galactitol accumulation in lens at 6 mg/Kg/day; NS=Not significant (% Inhibition); format: functional, organism-based; conditions: Lens of camera-type eye; outline: as §1
[11] = test system: Rattus norvegicus; assay: In vivo galactitol inhibitory activity measured by its ability to inhibit galactitol accumulation in sciatic nerve at 6 mg/Kg/day; NS=Not significant (% Inhibition); format: functional, organism-based; outline: as §3
[12] = test system: Rattus norvegicus; assay: In vivo galactitol inhibitory activity measured by its ability to inhibit galactitol accumulation in diaphragm at 3 mg/Kg/day; format: functional; outline: as §1
[13] = test system: Rattus norvegicus; assay: In vivo galactitol inhibitory activity measured by its ability to inhibit galactitol accumulation in lens at 10 mg/Kg/day; format: functional; conditions: Lens of camera-type eye; outline: as §1
[14] = test system: Rattus norvegicus; assay: In vivo galactitol inhibitory activity measured by its ability to inhibit galactitol accumulation in lens at 6 mg/Kg/day; format: functional, Lens of camera-type eye; conditions: Rattus norvegicus, Lens of camera-type eye; outline: as §1
[15] = test system: Rattus norvegicus; assay: In vivo galactitol inhibitory activity measured by its ability to inhibit galactitol accumulation in diaphragm at 6 mg/Kg/day; format: functional; outline: as §1
[16] = test system: Rattus norvegicus; assay: In vivo galactitol inhibitory activity measured by its ability to inhibit galactitol accumulation in diaphragm at 10 mg/Kg/day; format: functional; outline: as §1
[17] = test system: Rattus norvegicus; assay: In vivo galactitol inhibitory activity measured by its ability to inhibit galactitol accumulation in lens at 3 mg/Kg/day; NS=Not significant (% Inhibition); format: functional, organism-based; conditions: Lens of camera-type eye; outline: as §1
[18] = test system: Rattus norvegicus; assay: In vivo galactitol inhibitory activity measured by its ability to inhibit galactitol accumulation in sciatic nerve at 3 mg/Kg/day; format: functional; outline: as §3
[19] = test system: Rattus norvegicus; assay: In vivo galactitol inhibitory activity measured by its ability to inhibit galactitol accumulation in sciatic nerve at 10 mg/Kg/day; NS=Not significant (% Inhibition); format: functional, organism-based; outline: as §3
[20] = test system: Mus musculus; assay: Antihyperglycemic activity measured as percent decrease in mice plasma glucose at 87 mg/Kg/day; format: functional
Outline: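 Male db/db (C57BL/KsJ) mice, 4–6 per group, dosed at the stated mg/kg per day. Plasma glucose is expressed as percent decrease versus the vehicle-treated group. Values are mean ± SE.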

[21] = test system: Rattus norvegicus; assay: In vivo galactitol inhibitory activity measured by its ability to inhibit galactitol accumulation in sciatic nerve at 4 mg/Kg/day; format: functional; outline: as §3
[22] = test system: Rattus norvegicus; assay: In vivo galactitol inhibitory activity measured by its ability to inhibit galactitol accumulation in diaphragm at 4 mg/Kg/day; format: functional; outline: as §1
[23] = test system: Rattus norvegicus; assay: In vivo galactitol inhibitory activity measured by its ability to inhibit galactitol accumulation in lens at 4 mg/Kg/day; format: functional; conditions: Lens of camera-type eye; outline: as §1
[24] = test system: Rattus norvegicus; assay: In vivo galactitol inhibitory activity measured by its ability to inhibit galactitol accumulation in sciatic nerve at 10 mg/Kg/day; format: functional; outline: as §3
[25] = test system: Rattus norvegicus; assay: In vivo galactitol inhibitory activity measured by its ability to inhibit galactitol accumulation in sciatic nerve at 3 mg/Kg/day; NS=Not significant (% Inhibition); format: functional, organism-based; outline: as §3
[26] = test system: Rattus norvegicus; assay: In vivo galactitol inhibitory activity measured by its ability to inhibit galactitol accumulation in lens at 10 mg/Kg/day; NS=Not significant (% Inhibition); format: functional; conditions: Lens of camera-type eye; outline: as §1
[27] = test system: Rattus norvegicus; assay: In vivo galactitol inhibitory activity measured by its ability to inhibit galactitol accumulation in sciatic nerve at 46 mg/Kg/day; NS=Not significant (% Inhibition); format: functional, organism-based; outline: as §3
[28] = test system: Rattus norvegicus; assay: In vivo galactitol inhibitory activity measured by its ability to inhibit galactitol accumulation in diaphragm at 46 mg/Kg/day; NS=Not significant (% Inhibition); format: functional, organism-based; outline: as §1
[29] = test system: Rattus norvegicus; assay: In vivo galactitol inhibitory activity measured by its ability to inhibit galactitol accumulation in lens at 46 mg/Kg/day; format: functional; conditions: Lens of camera-type eye; outline: as §1

SMILES: CCN1C(=O)c2ccc(Cl)cc2C12CC(=O)NC2=O (stereo not drawn)
- inhibition [1]: inactive
- inhibition [2]: inactive
- Decrease [3]: <15%
- inhibition [4]: 37%
- inhibition [5]: inactive
- inhibition [6]: 14%

SMILES: Cc1oc(-c2ccccc2)nc1CCOc1ccc(CC2SC(=O)NC2=O)cc1 (stereo not drawn)
- Decrease [7]: 40%
- Decrease [8]: 52%

SMILES: CN1C(=O)c2ccc(Cl)cc2C12CC(=O)NC2=O (single isomer, unassigned; (-))
- inhibition [4]: 33%
- inhibition [9]: inactive
- inhibition [10]: inactive
- inhibition [6]: 0%

SMILES: Cc1ccc2c(c1)C(=O)N(C)C21CC(=O)NC1=O (stereo not drawn)
- inhibition [11]: inactive
- inhibition in vivo at 3 mg/kg/day [12]: 27%
- inhibition in vivo at 10 mg/kg/day [13]: 12%
- inhibition in vivo at 6 mg/kg/day [14]: 13%
- Decrease [3]: <15%
- inhibition in vivo at 6 mg/kg/day [15]: 39%
- inhibition in vivo at 10 mg/kg/day [16]: 47%
- inhibition [4]: 61%
- inhibition [17]: inactive
- inhibition in vivo at 3 mg/kg/day [18]: 20%
- inhibition [19]: inactive
- inhibition [6]: 26%

SMILES: CC(C)N1C2(CC(=O)NC2=O)c2ccccc2S1(=O)=O (stereo not drawn)
- Decrease [20]: 27%

SMILES: O=C1NC(=O)[C@@]2(CCOc3ccc(F)cc32)N1 [SORBINIL]
- inhibition in vivo at 4 mg/kg/day [21]: 55%
- inhibition in vivo at 4 mg/kg/day [22]: 69%
- inhibition in vivo at 4 mg/kg/day [23]: 20%

SMILES: Cc1cccc2c1C(=O)N(C)C21CC(=O)NC1=O (stereo not drawn)
- inhibition [11]: inactive
- inhibition in vivo at 3 mg/kg/day [12]: 37%
- inhibition [1]: inactive
- inhibition in vivo at 6 mg/kg/day [14]: 28%
- inhibition in vivo at 6 mg/kg/day [15]: 57%
- Inhibition [24]: 50%
- inhibition in vivo at 10 mg/kg/day ([24]; Rattus norvegicus, Sciatic nerve): 63%
- inhibition in vivo at 10 mg/kg/day [16]: 69%
- inhibition [4]: 59%
- inhibition [25]: inactive
- inhibition in vivo at 10 mg/kg/day [26]: 29%
- inhibition [6]: 11%

SMILES: O=C(O)CN1C(=O)c2ccccc2C12CC(=O)NC2=O (stereo not drawn)
- inhibition [27]: inactive
- inhibition [28]: inactive
- inhibition in vivo at 46 mg/kg/day [29]: 17%
